Calls of active or inactive are those of the source. No cut-off for these calls is given here.
Tests used:
[1] = tested on: Pseudomonas aeruginosa; experiment: Antibacterial activity against Pseudomonas aeruginosa assessed as LPS neutralisation at 5 uM by LAL assay; assay type: functional, organism-based
[2] = tested on: Escherichia coli; experiment: Antibacterial activity against Escherichia coli 055:B5 assessed as LPS neutralisation by LAL assay; assay type: functional, organism-based
In short: (§1)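 LPS was used at 0.04 units: 0.01 ng for E. coli 055:B5, 0.01 ng for E. coli 0111:B4, 0.003 ng for K. pneumoniae, 0.01 ng for P. aeruginosa, 0.03 ng for S. typhimurium and 0.03 ng for S. marcescens. IC50 came from sigmoidal fits of dose-response curves.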

[3] = tested on: Klebsiella pneumoniae; experiment: Antibacterial activity against Klebsiella pneumoniae assessed as LPS neutralisation by LAL assay at 5 uM; assay type: functional, organism-based
[4] = tested on: Salmonella typhimurium; experiment: Antibacterial activity against Salmonella Typhimurium assessed as LPS neutralisation by LAL assay; assay type: functional, organism-based, Salmonella enterica subsp. enterica serovar Typhimurium; conditions: Salmonella enterica; in short: as §1
[5] = tested on: Escherichia coli; experiment: Antibacterial activity against Escherichia coli 0111:B4 assessed as LPS neutralisation at 5 uM by LAL assay; assay type: functional, organism-based
[6] = tested on: Salmonella typhimurium; experiment: Antibacterial activity against Salmonella Typhimurium assessed as LPS neutralisation by LAL assay at 5 uM; assay type: functional, organism-based; conditions: Salmonella enterica subsp. enterica serovar Typhimurium
[7] = tested on: Escherichia coli; experiment: Antibacterial activity against Escherichia coli 0111:B4 assessed as LPS neutralisation by LAL assay; assay type: functional, organism-based; in short: as §1
[8] = tested on: Pseudomonas aeruginosa; experiment: Antibacterial activity against Pseudomonas aeruginosa assessed as LPS neutralisation by LAL assay; assay type: functional, organism-based; in short: as §1
[9] = tested on: Klebsiella pneumoniae; experiment: Antibacterial activity against Klebsiella pneumoniae assessed as LPS neutralisation by LAL assay; assay type: functional, organism-based; in short: as §1
[10] = tested on: Serratia marcescens; experiment: Antibacterial activity against Serratia marcescens assessed as LPS neutralisation by LAL assay at 5 uM; assay type: functional, organism-based
[11] = tested on: Serratia marcescens; experiment: Antibacterial activity against Serratia marcescens assessed as LPS neutralisation by LAL assay; assay type: functional, organism-based; in short: as §1
[12] = tested on: Mus musculus; experiment: Survival of Escherichia coli 055:B5 LPS-challenged C57/BL6 mouse at 50 mg/kg, ip after 120 hrs relative to control; assay type: functional; conditions: route intraperitoneal
In short: (§2)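 Male C57/BL6 mice (n = 4–8/group) received a lethal LPS dose: 500 µg for E. coli 0111:B4, 600 µg for E. coli 055:B5 and 600 µg for Salmonella. LPS was premixed with compound in 2% DMSO v/v for 30 min, then injected i.p. Controls got DMSO alone or compound alone. Survival was followed for up to 120 h, and mean survival time was compared by Student's t-test.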

[13] = tested on: Mus musculus; experiment: Survival of Escherichia coli 055:B5 LPS-challenged C57/BL6 mouse at 5 mg/kg, ip after 120 hrs relative 10 control; assay type: functional, organism-based; parameters: dose 5 mg/kg; in short: as §2
[14] = tested on: Mus musculus; experiment: Survival of Salmonella LPS-challenged C57/BL6 mouse at 50 mg/kg, ip after 120 hrs relative to control; assay type: functional; conditions: route intraperitoneal; in short: as §2
[15] = tested on: Escherichia coli; experiment: Antibacterial activity against Escherichia coli 055:B5 assessed as LPS neutralisation at 5 uM by LAL assay; assay type: functional, organism-based
[16] = tested on: Mus musculus; experiment: Survival of Escherichia coli 0111:B4 LPS-challenged C57/BL6 mouse at 50 mg/kg, ip after 120 hrs relative to control; assay type: functional; conditions: route intraperitoneal; in short: as §2

| SMILES | Activity [1] | IC50 [2] [µM] | Activity [3] | IC50 [4] [nM] | Activity [5] | Activity [6] | IC50 [7] [nM] | IC50 [8] [nM] | IC50 [9] [nM] | Activity [10] | IC50 [11] [µM] | survival at 50 mg/kg [12] [%] | Activity [13] | survival at 50 mg/kg [14] [%] | Activity [15] | survival at 50 mg/kg [16] [%] |
| --- | --- | --- | --- | --- | --- | --- | --- | --- | --- | --- | --- | --- | --- | --- | --- | --- |
| CC(C)(C)c1cc2c(O)c(c1)Cc1cc(C(C)(C)C)cc(c1OCCNC(=N)N)Cc1cc(C(C)(C)C)cc(c1O)Cc1cc(C(C)(C)C)cc(c1OCCNC(=N)N)C2 | inactive | > 5 | inactive | 4400 |  |  |  |  |  |  |  |  |  |  |  |  |
| CC(C)CCOc1c2cccc1Cc1cc(CCCOP(=O)(O)O)cc(c1O)Cc1cccc(c1OCCC(C)C)Cc1cc(CCCOP(=O)(O)O)cc(c1O)C2 | inactive | > 5 | inactive |  | inactive | inactive |  |  |  |  |  |  |  |  |  |  |
| NCCNC(=O)COc1c2cccc1Cc1cccc(c1O)Cc1cccc(c1OCC(=O)NCCN)Cc1cccc(c1O)C2 | inactive | > 5 | inactive | > 5000 | inactive |  |  |  |  |  |  |  |  |  |  |  |
| CN(C)CCNC(=O)COc1c2cccc1Cc1cccc(c1O)Cc1cccc(c1OCC(=O)NCCN(C)C)Cc1cccc(c1O)C2 | inactive | > 5 | inactive | > 5000 |  |  | > 5000 |  |  |  |  |  |  |  |  |  |
| CC(C)(C)c1cc2c(OCc3cn(CCN)nn3)c(c1)Cc1cc(C(C)(C)C)cc(c1OCc1cn(CCN)nn1)Cc1cc(OCc3cnnn3CCN)cc(c1C(C)(C)C)Cc1cc(C(C)(C)C)cc(c1OCc1cn(CCN)nn1)C2 |  | 0.6 |  |  |  | inactive | 1500 | 1000 | 900 | inactive |  |  |  |  |  |  |
| CN(C)CCNC(=O)COc1c2cccc1Cc1cccc(c1OCC(=O)NCCN(C)C)Cc1cccc(c1OCC(=O)NCCN(C)C)Cc1cccc(c1OCC(=O)NCCN(C)C)C2 [OTX-008] | inactive | 3.4 |  |  |  | inactive | > 5000 |  | 1500 |  | > 5 |  |  |  |  |  |
| CC(C)Cc1cc2c(OCC(=O)NCCN(C)C)c(c1)Cc1cc(CC(C)C)cc(c1OCC(=O)NCCN(C)C)Cc1cc(C(C)C)cc(c1OCC(=O)NCCN(C)C)Cc1cc(CC(C)C)cc(c1OCC(=O)NCCN(C)C)C2 |  | 0.006 |  | 400 |  |  | 3100 | 4200 | 1000 |  |  | 60 | inactive | 80 |  |  |
| CCCc1cc2c(OCC(=O)NCCN(C)C)c(c1)Cc1cc(CC(C)C)cc(c1OCC(=O)NCCN(C)C)Cc1cc(CCC)cc(c1OCC(=O)NCCN(C)C)Cc1cc(CC(C)C)cc(c1OCC(=O)NCCN(C)C)C2 |  | 3.8 |  | 3100 |  |  | 3700 | > 5000 | 2100 |  |  |  |  |  |  |  |
| N=C(N)NCCOc1c2cccc1Cc1cccc(c1O)Cc1cccc(c1OCC(=O)NC(=N)N)Cc1cccc(c1O)C2 | inactive | 4.1 | inactive | > 5000 |  |  | 3900 |  |  |  |  |  |  |  |  |  |
| CC(C)(C)c1cc2c(OCC(=O)NCCN)c(c1)Cc1cc(C(C)(C)C)cc(c1OCC(=O)NCCN)Cc1cc(C(C)(C)C)cc(c1OCC(=O)NCCN)Cc1cc(C(C)(C)C)cc(c1OCC(=O)NCCN)C2 |  | 0.9 |  | 600 |  |  | 1600 | 800 | 300 |  | 1.5 |  |  |  |  |  |
| CCCc1cc2c(OCC(=O)NCCN(C)C)c(c1)Cc1cc(CCC)cc(c1OCC(=O)NCCN(C)C)Cc1cc(CCC)cc(c1OCC(=O)NCCN(C)C)Cc1cc(OCC(=O)NCCN(C)C)cc(c1CCC)C2 | inactive | 0.05 |  | 800 |  |  | 2700 |  | 400 | inactive |  |  |  |  |  |  |
| CC(C)(C)c1cc2c(OCC(=O)NCCCn3cncn3)c(c1)Cc1cc(C(C)(C)C)cc(c1OCC(=O)NCCCn1cncn1)Cc1cc(C(C)(C)C)cc(c1OCC(=O)NCCCn1cncn1)Cc1cc(C(C)(C)C)cc(c1OCC(=O)NCCCn1cncn1)C2 | inactive |  | inactive |  | inactive | inactive |  |  |  |  |  |  |  |  | inactive |  |
| CN(C)CCNC(=O)COc1c2cc(C(C)(C)C)cc1Cc1cc(C(C)(C)C)cc(c1OCC(=O)NCCN(C)C)Cc1cc(C(C)(C)C)cc(c1OCC(=O)NCCN(C)C)Cc1cc(C(C)(C)C)cc(c1OCC(=O)NCCN(C)C)C2 |  | > 5 |  | 600 |  |  | 1400 | > 5000 | 1500 |  | 3.4 |  |  |  |  |  |
| CC(C)(C)c1cc2c(OCCCCN)c(c1)Cc1cc(C(C)(C)C)cc(c1OCCCCN)Cc1cc(C(C)(C)C)cc(c1OCCCCN)Cc1cc(C(C)(C)C)cc(c1OCCCCN)C2 |  | 1.3 |  | 200 |  |  | 100 | 500 | 500 |  | 4.5 |  |  |  |  |  |
| CC(C)CCOc1c2cccc1Cc1cc(CCC(=O)O)cc(c1O)Cc1cccc(c1OCCC(C)C)Cc1cc(CCC(=O)O)cc(c1O)C2 | inactive | > 5 | inactive |  |  | inactive | > 5000 |  |  |  |  |  |  |  |  |  |
| CC(C)CCOc1c2cc(CCC(=O)NCCN(C)C)cc1Cc1cc(CCC(=O)NCCN(C)C)cc(c1OCCC(C)C)Cc1cc(CCC(=O)NCCN(C)C)cc(c1OCCC(C)C)Cc1cc(CCC(=O)NCCN(C)C)cc(c1OCCC(C)C)C2 | inactive | > 5 |  | 3200 |  |  | > 5000 |  | 2400 |  |  |  |  |  |  |  |
| CC(C)(C)c1cc2c(O)c(c1)Cc1cc(C(C)(C)C)cc(c1OCCNC(=N)N)Cc1cc(C(C)(C)C)cc(c1O)Cc1cc(C(C)(C)C)cc(c1OCCN)C2 | inactive | 4.1 | inactive | 2600 |  |  | > 5000 |  |  |  |  |  |  |  |  |  |
| CC(C)(C)c1cc2c(OCCCCNC(=N)N)c(c1)Cc1cc(C(C)(C)C)cc(c1OCCCCNC(=N)N)Cc1cc(C(C)(C)C)cc(c1OCCCCNC(=N)N)Cc1cc(C(C)(C)C)cc(c1OCCCCNC(=N)N)C2 |  | 0.04 |  | 600 |  |  | 700 | 1500 | 1000 |  |  | 40 | inactive | 60 |  | 100 |
| CC(C)(C)c1cc2c(OCc3cn(CCN)nn3)c(c1)Cc1cc(C(C)(C)C)cc(c1OCc1cn(CCN)nn1)Cc1cc(C(C)(C)C)cc(c1OCc1cn(CCN)nn1)Cc1cc(C(C)(C)C)cc(c1OCc1cn(CCN)nn1)C2 |  | 0.05 |  | 1100 |  |  | 2200 | 2600 | 1000 |  | > 5 |  | inactive | 100 |  | 25 |
| CC(C)(C)c1cc2c(OCCCCN)c(c1)Cc1cc(C(C)(C)C)cc(c1OCCCCNC(=N)N)Cc1cc(C(C)(C)C)cc(c1OCCCCNC(=N)N)Cc1cc(C(C)(C)C)cc(c1OCCCCNC(=N)N)C2 |  | 0.1 |  | 600 |  |  | 400 | 800 | 500 |  | 3.2 |  |  |  |  |  |
| CC(C)CCOc1c2cccc1Cc1cc(CCCOS(=O)(=O)O)cc(c1O)Cc1cccc(c1OCCC(C)C)Cc1cc(CCCOS(=O)(=O)O)cc(c1O)C2 | inactive | 5 |  |  |  | inactive | 5000 |  | 2100 |  | 4.2 |  |  |  |  |  |
| CCCc1cc2c(OCC(=O)NCCN(C)C)c(c1)Cc1cc(CCC)cc(c1OCC(=O)NCCN(C)C)Cc1cc(CCC)cc(c1OCC(=O)NCCN(C)C)Cc1cc(CCC)cc(c1OCC(=O)NCCN(C)C)C2 | inactive | 4.4 |  | 4100 |  |  | > 5000 |  | 80 |  |  |  |  |  |  |  |
| C=CCc1cc2c(OCC(=O)NCCN(C)C)c(c1)Cc1cc(CC(=C)C)cc(c1OCC(=O)NCCN(C)C)Cc1cc(CC=C)cc(c1OCC(=O)NCCN(C)C)Cc1cc(CC(=C)C)cc(c1OCC(=O)NCCN(C)C)C2 |  | 3.6 | inactive | > 5000 |  |  | 4700 | > 5000 |  |  |  |  |  |  |  |  |
